RGS4 inh: human RGS4 inhibition; P49798; HEK293 M3R/RGS4 inducible, Fluo-4 calcium flux; stronger effect = higher value; triggered by carbachol at its EC20; AID 463165; 310,000 compounds, 0.45% hits; B-score at 10 µM;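 active = B-score, a plate-corrected calcium signal, over three deviations above library mean, with baseline fluorescence within five deviations of library mean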;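 note: RGS4 expression induced by doxycycline in cells with stable M3 receptor; B-score is computed from the integrated fluorescence ratio over baseline after carbachol; higher B-score means a larger calcium signal and so more RGS4 inhibition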
Target sequence (P49798 whole entry, looked up): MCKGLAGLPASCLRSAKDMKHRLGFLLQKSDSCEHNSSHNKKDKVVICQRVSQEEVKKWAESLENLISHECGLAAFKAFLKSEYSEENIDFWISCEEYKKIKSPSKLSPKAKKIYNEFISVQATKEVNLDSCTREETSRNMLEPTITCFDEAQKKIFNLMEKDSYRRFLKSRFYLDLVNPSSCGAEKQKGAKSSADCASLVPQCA
MrgX1 antagonist: blocks BAM8-22 activation of human MrgX1 receptor | 310,000 compounds, 1.3% hits | MRGX1-HEK293 calcium flux, Fluo-4, BAM8-22 antagonism; stronger effect = lower value | B-score at 10 µM;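 active = calcium-response B-score plate-corrected more than 3 library SD below zero, starting fluorescence within 5 deviations, no agonist response on first addition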;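 note: peak minus trough fluorescence over baseline after final BAM8-22 challenge near maximal dose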
Target sequence (Q96LB2 whole entry, looked up): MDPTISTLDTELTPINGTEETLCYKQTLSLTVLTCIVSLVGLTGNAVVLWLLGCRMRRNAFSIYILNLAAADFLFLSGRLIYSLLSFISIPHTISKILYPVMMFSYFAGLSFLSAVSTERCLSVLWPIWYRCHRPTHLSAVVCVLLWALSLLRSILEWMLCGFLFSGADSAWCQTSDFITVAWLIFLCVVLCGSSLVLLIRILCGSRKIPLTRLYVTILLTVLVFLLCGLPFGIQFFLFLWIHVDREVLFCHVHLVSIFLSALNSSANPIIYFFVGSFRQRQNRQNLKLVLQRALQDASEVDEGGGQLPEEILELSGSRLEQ
MrgX1 allo act: allosterically activates human MrgX1 receptor signaling | Q96LB2 | MrgX1-HEK293, Fluo-4 calcium flux, FDSS; stronger effect = higher value | B-score at 10 µM | 310,000 compounds, 0.63% hits | AID 588675;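 active = plate-corrected calcium response at least 3 library SD above typical, normal starting fluorescence, not activating the receptor alone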;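 note: compound read alongside a low EC10 to EC30 dose of BAM8-22 agonist; peak minus trough fluorescence over baseline measured at the second addition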
MrgX1 agonist: human MrgX1 receptor agonism, primary screen | B-score at 10 µM | Q96LB2 | MrgX1-HEK293 cells, Fluo-4 calcium fluorescence, agonist mode; stronger effect = higher value | AID 588627 | 310,000 compounds, 0.44% hits;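 active = calcium response B-score plate-corrected fluorescence ratio at least 3 library SD, with starting fluorescence B-score inside 5 SD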
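Material: MrgX1-expressing HEK293 cells; input: 15,000 cells per well; doses: test compound given as first of three sequential additions; schedule: overnight plating before 1 h dye loading; technique: Fluo-4 NW calcium-flux fluorescence, kinetic read; evaluation: baseline-normalised fluorescence change ratio, B-scored; control set: plate-wise positive and negative controls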
RGS4 act: RGS4 potentiation or activation | HEK293 M3R/inducible RGS4, carbachol calcium flux Fluo4; stronger effect = lower value | B-score at 10 µM | 310,000 compounds, 0.92% hits | AID 463111;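 active = B-score of the integrated calcium signal more than 4 SD below the library mean, with starting fluorescence not abnormally high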;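 note: negative B-score means reduced calcium response which marks RGS4 activation or potentiation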
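Material: Inducible-RGS4 HEK293 cells carrying M3 receptor; also added: carbachol at ECmax as muscarinic agonist stimulus; incubation: compound preincubation 20 min at room temperature before agonist; signal: Fluo4-AM (2 µM) calcium-flux fluorescence, kinetic read; measure: integrated calcium ratio converted to B score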
MrgX1 ag reconf: reconfirmed activator of human MrgX1 receptor signaling. activation, % at 10 µM. 600 compounds, 78% hits. shares compounds with MrgX1 agonist. MrgX1-HEK293, Fluo-4 calcium fluorescence, FDSS;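 active = calcium signal rise, corrected for plate position, at least 3 library SD high, with starting brightness within 5 such deviations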
HEK293 Ca flux: activity in parental HEK293 cells lacking MrgX1; shares compounds with MrgX1 antagonist; Fluo-4 calcium fluorescence, FDSS; fluorescence ratio F(max-min)/F0 at 10 µM; 4,000 compounds, 2% hits; AID 624111;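 active = duplicate-averaged calcium fluorescence ratio at least three times the standard deviation of buffer wells, a nonspecific response in parental cells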
HEK293 Ca counter: MrgX1 allosteric activator counter-screen hit in parental HEK293 cells; shares compounds with MrgX1 antagonist; parental HEK293 calcium flux, Fluo-4 fluorescence ratio; stronger effect = higher value; fluorescence ratio F(max-min)/F0 at 10 µM; 4,000 compounds, 0.4% hits;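 active = calcium fluorescence ratio, averaged over duplicates, at least 3 SD of the buffer-well ratio, meaning a nonspecific response in receptor-free cells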;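 note: untransfected parental HEK293 lacking MrgX1 used as counterscreen for MrgX1 allosteric activators; fluorescence change taken during the second addition on a kinetic imager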
HEK293 Ca cntr2: MrgX1 activator counter-screen hit in parental HEK293 cells | fluorescence ratio F(max-min)/F0 at 10 µM | 4,000 compounds, 8.7% hits | Fluo-4 calcium fluorescence (FDSS); stronger effect = higher value | shares compounds with MrgX1 antagonist;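 active = calcium fluorescence ratio at least three times the spread of buffer wells, meaning a non-specific response in parental cells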
* hit, by the source's call; i = inactive; nt = no result given. An excerpt weighted towards active compounds, which were near 3.5% of everything screened.

SMILES | RGS4 inh | MrgX1 antagonist | MrgX1 allo act | MrgX1 agonist | RGS4 act | MrgX1 ag reconf | HEK293 Ca flux | HEK293 Ca counter | HEK293 Ca cntr2
CC[C@@H](C(=O)[C@@H](C)[C@@H](O)[C@H](C)CCc1ccc(C)c(O)c1C(=O)O)[C@H]1O[C@](CC)([C@H]2CC[C@](O)(CC)[C@H](C)O2)C[C@@H]1C | i | i | i | 147* | i | 909%* | i | i | 198*
COc1ccccc1NC(=O)CSc1nnc(CCC(=O)Nc2ccccc2F)n1C | i | i | i | i | i | nt | nt | nt | nt
COc1ccc(S(=O)(=O)CC(=O)c2cc3cc(Br)ccc3oc2=O)cc1 | i | i | i | 70* | i | 326%* | i | i | 61*
CN(C)C=Nc1c(Br)cc(Br)c2nonc12 | i | i | i | 40* | i | 162%* | i | i | i
Cc1ccccc1C(=O)NNC(=S)NC(=O)c1ccc(Cl)cc1Cl | i | i | i | 172* | -10* | 776%* | i | i | 154*
OCC1(Cc2ccccc2)CCCN(Cc2ccn[nH]2)C1 (stereo not given) | i | i | i | i | i | nt | nt | nt | nt
O=C(Cc1c2ccccc2nc2ccccc12)c1ccccc1 | i | i | i | 31* | i | i | i | i | i
Cc1cccc(NC(=O)C(=O)C2C(=O)Nc3ccccc32)c1 (stereo not given) | i | i | i | i | i | nt | nt | nt | nt
Cc1cccc2c1Sc1ccccc1CC2=O | i | i | i | 33* | i | 113%* | i | i | i
CC(C)NC[C@H](O)c1ccc(O)c(O)c1 | nt | i | i | 32* | nt | 124%* | i | i | i
CN(C)CCCN(C(=O)CCSc1ccccc1)c1nc2cc3c(cc2s1)OCO3 | i | i | i | i | i | nt | nt | nt | nt
O=C(CCNC(=O)c1ccco1)Nc1ccc(N2CCOCC2)cc1 | i | i | i | i | i | nt | nt | nt | nt
CCCOc1ccc(C(=O)NNC(=S)NC(=O)c2ccccc2)cc1 | i | i | i | 91* | -8.4* | 663%* | i | i | 128*
Cc1ccc(NC2CCCN(C(=O)CCC3=NNC(=O)CC3)C2)cc1C (stereo not given) | i | i | i | i | i | nt | nt | nt | nt
Cc1onc(-c2ccccc2)c1C(=O)Nc1ccccc1NC(=O)c1c(-c2ccccc2)noc1C | i | i | i | i | i | nt | nt | nt | nt
Nc1ncnc2c1cnn2C1CCCCC1 | i | i | i | i | i | nt | nt | nt | nt
O=C(c1ccco1)N1CCN(Cc2nc3ccccc3c(=O)n2-c2ccc(F)cc2)CC1 | i | i | i | i | i | nt | nt | nt | nt
Cc1cccc(-n2c(-c3csc(C(C)C)c3)n[nH]c2=S)c1 | i | i | i | i | i | nt | nt | nt | nt
CC(C)(C)c1ccc(Cn2nnc3c(=O)[nH]c(C4CCCN(C(=O)Cc5cccs5)C4)nc32)cc1 (stereo not given) | i | i | i | i | i | nt | nt | nt | nt
Cc1ccc(-c2csc3ncn(CC(=O)N4CCOCC4)c(=O)c23)cc1C | i | i | i | 32* | i | 135%* | i | i | i
Cc1ccc(S(=O)(=O)NNC(=O)C(O)(c2ccccc2)c2ccccc2)cc1 | i | i | i | i | i | nt | nt | nt | nt
Cn1c2ccccc2c(=O)c2c(=O)n(C3CCCCC3)c(-c3ccco3)nc21 | i | i | i | 91* | i | 589%* | i | i | 113*
Cc1sc2nc(CSCC(=O)Nc3ccccc3C#N)[nH]c(=O)c2c1C | i | i | i | i | i | nt | nt | nt | nt
